These results are taken from ChEMBL document CHEMBL3856229, “Hybrid Antibiotic Overcomes Resistance in P. aeruginosa by Enhancing Outer Membrane Penetration and Reducing Efflux” (J Med Chem, 2016).

Each structure is given as a SMILES string.

Test [1] has as its system Staphylococcus aureus. Briefly: Antibacterial activity against Staphylococcus aureus ATCC 29213 after 24 hrs by microtitre broth dilution method. The class given is functional. Particulars: ATCC 29213, 24 h.
Test [2] has as its system Staphylococcus aureus. Briefly: Antibacterial activity against methicillin-resistant Staphylococcus aureus ATCC 33592 after 24 hrs by microtitre broth dilution method. Format: functional. Particulars: ATCC 33592, 24 h.
For test [3], the system named is Staphylococcus epidermidis. The test can be described thus: Antibacterial activity against methicillin-susceptible Staphylococcus epidermidis isolate CANWARD-2008 81388 after 24 hrs by microtitre broth dilution method. Particulars: isolate CANWARD-2008 81388, 24 h. The class given is functional. (In general: In broth dilution the organism is exposed to a series of concentrations in liquid medium.)

For test [4], the system named is Staphylococcus epidermidis. The test can be described thus: Antibacterial activity against methicillin-resistant Staphylococcus epidermidis isolate CAN-ICU 61589 after 24 hrs by microtitre broth dilution method. The class given is functional. Particulars: isolate CAN-ICU 61589, 24 h.
For test [5], the system named is Enterococcus faecalis. The test can be described thus: Antibacterial activity against Enterococcus faecalis ATCC 29212 after 24 hrs by microtitre broth dilution method. The class given is functional. Particulars: ATCC 29212, 24 h.
For test [6], the system named is Enterococcus faecium. The test can be described thus: Antibacterial activity against Enterococcus faecium ATCC 27270 after 24 hrs by microtitre broth dilution method. The class given is functional. Particulars: ATCC 27270, 24 h.
Test [7] deals with Streptococcus pneumoniae. Briefly: Antibacterial activity against Streptococcus pneumoniae ATCC 49619 after 24 hrs by microtitre broth dilution method. The class given is functional. Particulars: ATCC 49619, 24 h.
Test [8] concerns Escherichia coli. Briefly: Antibacterial activity against gentamicin-resistant Escherichia coli isolate CAN-ICU 61714 after 24 hrs by microtitre broth dilution method. The class given is functional. Particulars: isolate CAN-ICU 61714, 24 h.
For test [9], the system named is Escherichia coli. The test can be described thus: Antibacterial activity against amikacin-resistant Escherichia coli isolate CAN-ICU 63074 after 24 hrs by microtitre broth dilution method. Format: functional. Particulars: isolate CAN-ICU 63074, 24 h.
Test [10] has as its system Escherichia coli. Briefly: Antibacterial activity against gentamicin/tobramycin/ciprofloxacin-resistant Escherichia coli isolate CANWARD-2011 97615 harboring AAC3-2A after 24 hrs by microtitre broth dilution method. Format: functional. Particulars: isolate CANWARD-2011 97615, 24 h.
The test system of test [11] is Pseudomonas aeruginosa. The test can be described thus: Antibacterial activity against Pseudomonas aeruginosa ATCC 27853 after 24 hrs by microtitre broth dilution method. The class given is functional. Particulars: ATCC 27853, 24 h.
For test [12], the system named is Pseudomonas aeruginosa. Briefly: Antibacterial activity against gentamicin-resistant Pseudomonas aeruginosa isolate CAN-ICU 62308 after 24 hrs by microtitre broth dilution method. Format: functional. Particulars: isolate CAN-ICU 62308, 24 h.
In test [13] the test system is Pseudomonas aeruginosa. The test can be described thus: Antibacterial activity against gentamicin/tobramycin-resistant Pseudomonas aeruginosa isolate CANWARD-2011 96846 after 24 hrs by microtitre broth dilution method. The class given is functional. Particulars: isolate CANWARD-2011 96846, 24 h.
Test [14] deals with Stenotrophomonas maltophilia. Briefly: Antibacterial activity against Stenotrophomonas maltophilia isolate CAN-ICU 62584 after 24 hrs by microtitre broth dilution method. Format: functional. Particulars: isolate CAN-ICU 62584, 24 h.
Test [15] concerns Acinetobacter baumannii. Briefly: Antibacterial activity against Acinetobacter baumannii isolate CAN-ICU 63169 after 24 hrs by microtitre broth dilution method. Format: functional. Particulars: isolate CAN-ICU 63169, 24 h.
For test [16], the system named is Klebsiella pneumoniae. The test can be described thus: Antibacterial activity against Klebsiella pneumoniae ATCC 13883 after 24 hrs by microtitre broth dilution method. Format: functional. Particulars: ATCC 13883, 24 h.
Test [17] has as its system Pseudomonas aeruginosa. The test can be described thus: Antibacterial activity against multidrug/extremely drug-resistant/colistin-susceptible Pseudomonas aeruginosa isolate 259-96918. The class given is functional.
The test system of test [18] is Pseudomonas aeruginosa. The test can be described thus: Antibacterial activity against multidrug/extremely drug-resistant/colistin-susceptible Pseudomonas aeruginosa isolate 260-97103. Format: functional.
Test [19] has as its system Pseudomonas aeruginosa. The test can be described thus: Antibacterial activity against multidrug/extremely drug-resistant/colistin-susceptible Pseudomonas aeruginosa isolate 262-101856. The class given is functional.
In test [20] the test system is Pseudomonas aeruginosa. The test can be described thus: Antibacterial activity against multidrug/extremely drug-resistant/colistin-susceptible Pseudomonas aeruginosa isolate 264-104354. Format: functional.
For test [21], the system named is Pseudomonas aeruginosa. Briefly: Antibacterial activity against Pseudomonas aeruginosa PAO1. Format: functional.
The test system of test [22] is Escherichia coli. Briefly: Antibacterial activity against Escherichia coli ATCC 25922 after 24 hrs by microtitre broth dilution method. The class given is functional. Particulars: ATCC 25922, 24 h.
Test [23] can be described thus: Inhibition of circular DNA translation in Escherichia coli S30 extract after 60 mins by luciferase reporter gene assay. In outline:
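Translation was run in an E. coli S30 extract with a luciferase read-out. Luminescence is expressed as a percentage of the no-antibiotic control, taken as 100%.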
For orientation: In a reporter assay the amount or activity of a reporter protein is the signal.

The nature of test [24]: Inhibition of Pseudomonas aeruginosa DNA gyrase A assessed as inhibition of DNA supercoiling using PBR322 DNA as substrate after 30 mins by SYBR Gold staining based agarose gel electrophoresis.

Turning to `COc1c(N2C[C@@H]3CCCN(CCCCCCCCCCCCO[C@H]4[C@@H](O[C@@H]5[C@@H](O)[C@H](O[C@H]6O[C@H](CN)[C@@H](O)C[C@H]6N)[C@@H](N)C[C@H]5N)O[C@H](CO)[C@@H](O)[C@@H]4N)[C@@H]3C2)c(F)cc2c(=O)c(C(=O)O)cn(C3CC3)c12.Cl.Cl.Cl.Cl.Cl`, the MIC (usually the smallest concentration in the dilution series that meets the test's criterion for growth inhibition) came to 4 mg/L in test [1]; 8 mg/L in test [2]; 2 mg/L in test [3]; 8 mg/L in test [4]; 32 mg/L in test [5]; 16 mg/L in [6]. The MIC was found to be 32 mg/L in test [7]; 64 mg/L in test [8]; 32 mg/L in test [9]; 128 mg/L in test [10]; 16 mg/L in [11]; 128 mg/L in [12]. The MIC in test [13] was over 128 mg/L; in test [14], over 128 mg/L; in [15], 128 mg/L; in [16], 4 mg/L; in test [17] it was over 32 mg/L; in [18], over 32 mg/L. Moreover, the MIC in test [19] was 32 mg/L; in [20] it was 32 mg/L; in test [21], over 32 mg/L; in test [22], 4 mg/L. Moreover, the IC50 (usually the concentration that gives 50% inhibition) turned out to be 0.13 µM in [23] and 2.1 µM in test [24].
As to `COc1c(N2C[C@@H]3CCCN(CCCCCCCCCCCCOC[C@H]4O[C@H](O[C@@H]5[C@@H](O)[C@H](O[C@H]6O[C@H](CN)[C@@H](O)C[C@H]6N)[C@@H](N)C[C@H]5N)[C@H](O)[C@@H](N)[C@@H]4O)[C@@H]3C2)c(F)cc2c(=O)c(C(=O)O)cn(C3CC3)c12.Cl.Cl.Cl.Cl.Cl`, the MIC came to 16 mg/L in test [1]; 16 mg/L in test [2]; 8 mg/L in [3]; 8 mg/L in test [4]; 32 mg/L in test [5]; 16 mg/L in test [6]. Moreover, the MIC in test [7] came out at 64 mg/L; in test [8], 64 mg/L; in test [9] it was 64 mg/L; in test [10], 128 mg/L; in test [11], 64 mg/L; in test [12], 32 mg/L. In addition, the MIC was 64 mg/L in test [13]; over 128 mg/L in test [14]; over 128 mg/L in test [15]; 16 mg/L in [16]; over 32 mg/L in [17]; 32 mg/L in test [18]. Besides, the MIC in test [19] was over 32 mg/L; in [20], over 32 mg/L; in test [21], over 32 mg/L; in [22] it was 16 mg/L. Besides, in [24], the IC50 was found to be 2.6 µM.
